Experimental data taken from ChEMBL document CHEMBL2390820, “3-Biphenylimidazo[1,2-a]pyridines or [1,2-b]pyridazines and analogues, novel Flaviviridae inhibitors” (Eur J Med Chem, 2013).
Values after ≈ are worked out from the molar mass of the structure shown.

Legend:
[1] = Cytotoxicity against MDBK cells assessed as growth inhibition after 3 days by MTS assay; assay type: cell-based, Bos taurus; conditions: cattle
Summary of the method: (§1)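 MDBK or Huh 5-2 cells were seeded at 5 × 10³/well in MEM-FCS, with serial compound dilutions added 24 h later. Cells proliferated 3 days at 37 °C, then metabolic activity was read by MTS/PMS. CC50 is the concentration inhibiting proliferation of exponentially growing cells by 50%, by linear interpolation.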

Hepatitis C virus = test: Antiviral activity against HCV genotype 1b infected in Huh5-2 cells assessed as inhibition of viral replication after 4 days by luciferase reporter gene assay; assay type: functional, organism-based, Hepacivirus hominis, Huh-5-2; conditions: Hepatitis C virus, genotype 1b, Huh-5-2, 96 h
Summary of the method: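 Huh 5-2 cells carrying the HCV subgenomic luciferase replicon were seeded at 5 × 10³/well with compound and incubated 4 days at 37 °C. Medium was removed and luciferase activity quantified. EC50 is the minimum concentration reducing replicon-driven luciferase signal by 50%.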

[2] = Selectivity index, ratio of CC50 for Huh5-2 cells to EC50 for HCV genotype 1b infected in Huh5-2 cells; parameters: species or system Huh-5-2
Summary of the method: (§2)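 Selectivity index is the ratio of CC50 from the 3-day MTS/PMS proliferation assay to EC50 in the same cell line. For Huh 5-2 the EC50 is from the luciferase replicon assay; for MDBK it is from the MTS CPE assay.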

[3] = Selectivity index, ratio of CC50 for MDBK cells to EC50 for BVDV NADL infected in MDBK cells; summary of the method: as §2
[4] = (§3) Antiviral activity against BVDV NADL infected in MDBK cells assessed as inhibition of virus-induced cytopathic effect formation after 5 days by MTS assay; assay type: functional, cell-based, Bovine viral diarrhea virus 1-NADL; conditions: Bovine viral diarrhea virus isolates and strains, 120 h
Summary of the method: (§4)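 MDBK cells were seeded at 5 × 10³/well in MEM-FCS and held 24 h at 37 °C, 5% CO₂. Medium was replaced with 5-fold serial compound dilutions, then BVDV inoculum was added at MOI 2. CPE was read by MTS as OD at 490 nm. EC50 is the concentration giving 50% protection against virus-induced CPE, by linear interpolation.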

[5] = Cytotoxicity against human Huh5-2 cells assessed as growth inhibition after 3 days by MTS assay; assay type: cell-based, Huh-5-2; summary of the method: as §1
[6] = Selectivity index, ratio of CC50 for MDBK cells to EC50 for BVDV NADL infected in MDBK cells assessed as inhibition of progeny infectious viral particle production
[7] = tested on: Bovine viral diarrhea virus 1-NADL; test: Selectivity ratio of EC50 for AG110-resistant BVDV NADL to EC50 for wild type BVDV NADL; assay type: functional
[8] = tested on: Bovine viral diarrhea virus 1-NADL; test: Selectivity ratio of EC50 for BPIP-resistant BVDV NADL to EC50 for wild type BVDV NADL; assay type: functional
[9] = Antiviral activity against AG110-resistant BVDV NADL assessed as inhibition of viral replication; assay type: functional, Bovine viral diarrhea virus 1-NADL
Summary of the method: (§5)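 MDBK cells were seeded at 5 × 10³/well in MEM-FCS and held 24 h at 37 °C in 5% CO₂. Medium was replaced with 5-fold serial compound dilutions, then BVDV NADL (drug-selected resistant variant) at MOI 2. CPE was read by the MTS method at OD 490 nm, and % CPE was calculated. EC50 is the concentration giving 50% protection from virus-induced CPE, by linear interpolation.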

[10] = Antiviral activity against LZ37-resistant BVDV NADL assessed as inhibition of viral replication; assay type: functional, Bovine viral diarrhea virus 1-NADL; summary of the method: as §5
[11] = tested on: Bovine viral diarrhea virus 1-NADL; test: Selectivity ratio of EC50 for LZ37-resistant BVDV NADL to EC50 for wild type BVDV NADL; assay type: functional
[12] = Selectivity index, ratio of CC50 for MDBK cells to EC50 for BVDV NADL infected in MDBK cells assessed as inhibition of viral RNA synthesis
[13] = tested on: Bovine viral diarrhea virus 1-NADL; test: Selectivity ratio of EC50 for LZ37-resistant BVDV NADL to EC50 for AG110-resistant BVDV NADL; assay type: functional
[14] = Antiviral activity against BVDV NADL infected in MDBK cells assessed as inhibition of progeny infectious viral particle production; assay type: functional, cell-based, Bovine viral diarrhea virus 1-NADL; conditions: Bovine viral diarrhea virus isolates and strains
[15] = Antiviral activity against BVDV NADL infected in MDBK cells assessed as inhibition of viral RNA synthesis by RT-qPCR analysis; assay type: functional, cell-based, Bovine viral diarrhea virus 1-NADL; conditions: Bovine viral diarrhea virus isolates and strains
[16] = Antiviral activity against BPIP-resistant BVDV NADL assessed as inhibition of viral replication; assay type: functional, Bovine viral diarrhea virus 1-NADL; summary of the method: as §5
[17] = Selectivity ratio of EC50 for BVDV NADL infected in MDBK cells assessed as inhibition of progeny infectious viral particle production to EC50 for BVDV NADL infected in MDBK cells assessed as inhibition of viral RNA synthesis; assay type: functional, Bovine viral diarrhea virus 1-NADL
MDBK = test: as §3; assay type: functional, cell-based; conditions: Bovine viral diarrhea virus 1-NADL; summary of the method: as §4

Row | SMILES | CC50 at 72 h [1] [µg/mL] | EC50 (Hepatitis C virus) [µg/mL] | Ratio CC50/EC50 [2] | Ratio CC50/EC50 [3] | EC50 [4] [µg/mL] | CC50 at 72 h [5] [µg/mL] | Ratio CC50/EC50 [6] | Ratio EC50 [7] | Ratio EC50 [8] | EC50 [9] [µg/mL] | EC50 [10] [µg/mL] | Ratio EC50 [11] | Ratio CC50/EC50 [12] | Ratio EC50 [13] | EC50 [14] [µg/mL] | EC50 [15] [µg/mL] | EC50 [16] [µg/mL] | Ratio EC50 [17] | inhibition (MDBK)
1 | Fc1ccc(-c2nc3ccc(-c4ccccc4)nn3c2-c2cccc(-c3ccccc3)c2)cc1 | 25 (≈ 56.6 µM) | 11.3 (≈ 25.6 µM) | 1.4 | 20 | 1.23 (≈ 2.79 µM) | 15.9 (≈ 36 µM) | – | – | – | – | – | – | – | – | – | – | – | – | –
2 | CC(C)(C)c1nc2ccc(-c3ccsc3)nn2c1-c1cccc(-c2ccccc2)c1 | > 100 | 22.7 (≈ 55.4 µM) | 2.8 | >2.6 | 37.9 (≈ 92.5 µM) | 63.2 (≈ 154 µM) | – | – | – | – | – | – | – | – | – | – | – | – | –
3 | Fc1ccc(-c2nc3ccc(-c4ccccc4)cn3c2-c2cccc(-c3ccccc3)c2)cc1 | > 50 | 52.2 (≈ 118 µM) | 1.09 | >4 | 12 (≈ 27.2 µM) | 56.8 (≈ 129 µM) | – | – | – | – | – | – | – | – | – | – | – | – | –
4 | Fc1ccc(-c2nc3ccc(Sc4ccccc4)cn3c2-c2cccc(-c3ccccc3)c2)cc1 | > 100 | > 106 | >1 | >50 | 2 (≈ 4.23 µM) | > 106 | 19 | 0.9 | 1.5 | 3.9 (≈ 8.25 µM) | 8.8 (≈ 18.6 µM) | 2.2 | 37 | 2 | 8 (≈ 16.9 µM) | 2.7 (≈ 5.71 µM) | 6 (≈ 12.7 µM) | 2 | Dose-dependent effect
5 | Fc1ccc(-c2nc3ccc(-c4ccsc4)nn3c2-c2cccc(-c3ccccc3)c2)cc1 | 13 (≈ 29 µM) | 11.2 (≈ 25 µM) | 1.2 | 8 | 1.7 (≈ 3.8 µM) | 13.4 (≈ 29.9 µM) | – | – | – | – | – | – | – | – | – | – | – | – | –
6 | Fc1ccc(-c2nc3ccc(N4CCOCC4)cn3c2-c2cccc(-c3ccccc3)c2)cc1 | > 50 | 6.7 (≈ 14.9 µM) | 1.7 | >1 | > 50 | 11.1 (≈ 24.7 µM) | – | – | – | – | – | – | – | – | – | – | – | – | –
7 | CC(C)(C)c1nc2ccc(-c3ccsc3)cn2c1-c1cccc(-c2ccccc2)c1 | > 100 | 42.5 (≈ 104 µM) | >2.4 | >1.6 | 62.6 (≈ 153 µM) | > 123 | – | – | – | – | – | – | – | – | – | – | – | – | –
8 | c1ccc(-c2cccc(-c3cnc4ccc(-c5ccsc5)cn34)c2)cc1 | > 100 | 89.5 (≈ 254 µM) | >1.6 | >1 | > 100 | > 142 | – | – | – | – | – | – | – | – | – | – | – | – | –
9 | Fc1ccc(-c2nc3ccccn3c2-c2cccc(-c3ccc(Cl)cc3)c2)cc1 | 12.7 (≈ 31.8 µM) | 5.9 (≈ 14.8 µM) | 9.7 | 4.3 | 3 (≈ 7.52 µM) | 57.5 (≈ 144 µM) | – | – | – | – | – | – | – | – | – | – | – | – | –
